The test system of assay [1] is Staphylococcus aureus. In words: Antimicrobial activity against methicillin resistant Staphylococcus aureus isolate A20780 I isolated from persistent bacterial infection patient assessed as bacterial killing at 64 times MIC after 24 hrs by time kill study. Format: functional. In a few lines:
(§1)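 Time-kill in Ca/Mg-supplemented BHI. A 0.5 McFarland saline suspension was diluted to about 10^7 CFU/ml with vancomycin in 10-ml cultures, shaken at 35°C. Counts at 0, 1, 2, 4, 6 and 24 h by spiral plating on BHI agar, incubated 24 h at 35°C (48 h for Ia48 and III33). Drug-free growth controls were run. Value is the 24-h log10 CFU/ml change from baseline; runs were duplicate to quadruplicate.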

Assay [2] has as its system Staphylococcus aureus. In words: Antimicrobial activity against methicillin resistant Staphylococcus aureus isolate A20780 II with hemin auxotrophism and expressing small-colony-variant phenotype isolated from persistent bacterial infection patient assessed as bacterial killing at 64 times MIC after 24 hrs by time kill study. Format: functional. The procedure, abridged:
as §1

The test system of assay [3] is Staphylococcus aureus. Kind of assay: Antimicrobial activity against methicillin resistant Staphylococcus aureus COL assessed as bacterial killing at 64 times MIC after 24 hrs by time kill study relative to baseline. It is filed as functional. In a few lines:
as §1

Assay [4] concerns Staphylococcus aureus. In words: Antimicrobial activity against methicillin resistant Staphylococcus aureus isolate A20780 I isolated from persistent bacterial infection patient assessed as bacterial killing by time kill study. It is filed as functional, organism-based.
The test system of assay [5] is Staphylococcus aureus. In words: Antimicrobial activity against methicillin resistant Staphylococcus aureus Newman assessed as bacterial killing by time kill study. Format: functional, organism-based.
Assay [6] relates to Staphylococcus aureus. In words: Antimicrobial activity against methicillin resistant Staphylococcus aureus Newman assessed as bacterial killing at 64 times MIC after 24 hrs by time kill study relative to baseline. Format: functional. The procedure, abridged: as §1
The test system of assay [7] is Staphylococcus aureus. Kind of assay: Antimicrobial activity against methicillin resistant Staphylococcus aureus COL assessed as bacterial killing by time kill study. It is filed as functional, organism-based.
Assay [8] has as its system Staphylococcus aureus. In words: Antimicrobial activity against methicillin resistant Staphylococcus aureus III33 containing hemB mutation (hemB::ermB) expressing small-colony-variant phenotype assessed as bacterial killing at 64 times MIC after 24 hrs by time kill study. It is filed as functional. The procedure, abridged: as §1
For assay [9], the system named is Staphylococcus aureus. Kind of assay: Antimicrobial activity against methicillin resistant Staphylococcus aureus Ia48 containing hemB mutation (hemB::ermB) expressing small-colony-variant phenotype assessed as bacterial killing at 64 times MIC after 24 hrs by time kill study. It is filed as functional. The procedure, abridged:
as §1

Consider `CN[C@H](CC(C)C)C(=O)N[C@H]1C(=O)N[C@@H](CC(N)=O)C(=O)N[C@H]2C(=O)N[C@H]3C(=O)N[C@H](C(=O)N[C@H](C(=O)O)c4cc(O)cc(O)c4-c4cc3ccc4O)[C@H](O)c3ccc(c(Cl)c3)Oc3cc2cc(c3O[C@@H]2O[C@H](CO)[C@@H](O)[C@H](O)[C@H]2O[C@H]2C[C@](C)(N)[C@H](O)[C@H](C)O2)Oc2ccc(cc2Cl)[C@H]1O` [VANCOMYCIN], for which the log10CFU/ml in the assay with Staphylococcus aureus [1] was found to be 2.39; in the assay with Staphylococcus aureus [2], 1.78; in the assay with Staphylococcus aureus [3] it was 3.99; with Staphylococcus aureus [6] it was 4.81; in the assay with Staphylococcus aureus [8], 1.88; with Staphylococcus aureus [9] it was 1.4. The Activity result in the assay with Staphylococcus aureus [4], in the assay with Staphylococcus aureus [5] and with Staphylococcus aureus [7] was “Dose-dependent effect” throughout.

The values are drawn from ChEMBL document CHEMBL1255317, “Attenuated vancomycin bactericidal activity against Staphylococcus aureus hemB mutants expressing the small-colony-variant phenotype” (2008).
